# Screens as filed in PubChem.
# The list is not random: actives were taken first. Their share in the collection is about 2.7%.
# RBBP9 inh: human RBBP9 inhibitors, primary screen, biochemical, fluorescence polarization, FP-Rh probe, HTS; recombinant RBBP9; Serine hydrolase RBBP9 (Homo sapiens), O75884; inhibition, % at 7.94 µM; 0.2% of 220,000 active; AID 1515, 2009;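 active means inhibition above the campaign mean of all tested compounds plus 3 SD, cut at about 14% in these data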;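 further: plate controls were DMSO wells with RBBP9 for no effect and wells lacking RBBP9 protein for full effect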
#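 Material: RBBP9 protein. Amount: RBBP9 at 2.5 µM in dispensed solution, before mixing. Schedule: 30 min then 45 min, 25 °C. Medium: Tris buffer pH 8.0, NaCl, Pluronic. Measured by: fluorescence polarization. Measure: percent inhibition from mP, scaled between DMSO and no-protein wells. Replication: one well per compound.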
# PRMT1 FP inh: PRMT1 methyltransferase inhibitors, primary screen, biochemical, fluorescence polarization; AID 652257, 2013; 1.3% of 370,000 active; recombinant PRMT1, activity-based probe fluorescence polarization; inhibition, % at 2.79 µM;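 active means inhibition above about 21% made by adding two undisclosed values, limit read from the data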
# PAD4 FP inh: human PAD4 inhibitors, primary screen, biochemical, fluorescence polarization, 1536-well format; 0.41% of 330,000 active; inhibition, % at 6.36 µM; recombinant PAD4, RCA probe fluorescence polarization;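 active means percent inhibition above a cutoff equal to the mean of all tested compounds plus 3 SD, cut at about 15% in these data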;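 further: 0% = PAD4 with RCA probe and DMSO and 100% = probe without PAD4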
# GSTO1 counter: inhibitors of recombinant GSTO1, primary screen, counter-screen for RBBP9 inhibitor project, biochemical, fluorescence polarization | Glutathione S-transferase omega-1 (Homo sapiens), P78417 | activity-based probe fluorescence polarization | inhibition, % at 5.96 µM | 1.1% of 300,000 active;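 active means inhibition above the campaign mean inhibition plus 3 SD, cut at about 35% in these data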;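 further: 0% = GSTO1-1 with DMSO and 100% = wells lacking GSTO1-1 enzyme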
# SIAE primary: human SIAE inhibitors, primary screen, biochemical, fluorescence polarization, FP-Rh probe, 1536-well HTS. Sialate O-acetylesterase (Homo sapiens), Q9HAT2. SIAE FP-Rh probe binding. inhibition, % at 9.66 µM. 0.69% of 370,000 active;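 active means inhibition above a cutoff: mean of compounds within the control limits plus 3 SD of those, cut at about 17% in these data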;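 further: 0% = plate median of compound wells and 100% = probe without SIAE protein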
# Target sequence (Q9HAT2 whole entry, looked up): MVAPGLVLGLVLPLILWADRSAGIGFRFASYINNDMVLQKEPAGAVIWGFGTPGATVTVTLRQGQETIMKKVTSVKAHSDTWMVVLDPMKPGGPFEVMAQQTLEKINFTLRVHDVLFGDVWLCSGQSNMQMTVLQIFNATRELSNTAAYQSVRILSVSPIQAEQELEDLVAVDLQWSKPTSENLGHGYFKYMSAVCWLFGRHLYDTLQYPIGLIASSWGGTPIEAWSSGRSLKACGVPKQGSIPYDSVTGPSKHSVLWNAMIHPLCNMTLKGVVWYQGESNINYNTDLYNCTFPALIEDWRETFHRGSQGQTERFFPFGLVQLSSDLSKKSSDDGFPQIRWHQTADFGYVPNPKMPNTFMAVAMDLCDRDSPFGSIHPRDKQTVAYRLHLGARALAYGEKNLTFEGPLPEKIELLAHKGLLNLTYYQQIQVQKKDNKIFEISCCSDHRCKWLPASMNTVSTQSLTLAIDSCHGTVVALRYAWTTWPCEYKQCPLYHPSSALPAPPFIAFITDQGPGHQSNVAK
# PRMT1 inh conf: PRMT1 methyltransferase inhibitors, confirmation, biochemical, fluorescence polarization, triplicate | AID 687036, 2013 | 42% of 3,300 active | inhibition, % at 2.79 µM | recombinant His-PRMT1, activity-based probe fluorescence polarization | shares compounds with PRMT1 FP inh;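 active means mean inhibition across replicates above the hit cutoff derived for the earlier primary screen, cut at about 22% in these data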
# * marks the source's active call; other numbers are inactive results; . = not tested or not shown; ! = a repeat was not active.
SMILES,RBBP9 inh,PRMT1 FP inh,PAD4 FP inh,GSTO1 counter,SIAE primary,PRMT1 inh conf
CCCC(C(=O)O)n1c(O)c(C=C2N=c3ccccc3=N2)sc1=S (stereo not drawn),-1.1,26.3*,-10.7,0.5,9.7,2.5
O=C(CSC1=NNC(c2ccccn2)S1)Nc1ccccc1 (stereo not drawn),-5.7,66.2*,13.0,20.1,8.9,45.5*
CCc1c(O)nc(SCC(=O)Nc2ccccc2)n(-c2ccccc2C)c1=O,.,36.4*,.,.,-3.6,20.2
CN(CCO)c1nc(N)c2c(N)nc3c(c2c1C#N)CC(=O)N3Cc1cccs1,-0.2,26.5*,-2.6,6.0,0.8,0.6
O=C1C=CC(=O)N1c1ccc2c(c1)Cc1cc(F)ccc1-2,.,86.7*,.,.,-28.8,82.9*
O=C1CC(N2CCC(O)(c3ccc(Cl)cc3)CC2)C(=O)N1Cc1ccc(N2CCCC2=O)cc1 (stereo not drawn),-12.2,63.0*,-0.2,7.7,8.3,4.4
O=C(Cn1c(=O)[nH]c2ccccc2c1=O)N1CCN(c2cccc(Cl)c2)CC1,-6.4,5.2,2.2,-5.7,-1.8,.
CCOC(=O)C1=C(C)N=c2s/c(=C/c3ccc(OCC(=O)O)cc3)c(=O)n2C1c1ccc(F)cc1 (stereo not drawn),.,36.7*,10.8,-6.9,-16.2,10.7
O=C(N/N=C/C=C/c1ccccc1[N+](=O)[O-])c1cccs1,-1.8,-3.6,1.0,10.3,16.9,.
O=c1c(N2CCOCC2)coc2ccccc12,-4.5,-1.2,0.6,0.8,1.2,.
O=C(CSc1nncn1-c1ccccn1)Nc1ccccc1Cl,.,2.2,-2.7,3.8,-2.9,.
CC(=O)N1CCN(c2nc(-c3ccco3)c3c(c2C#N)CC(C)(C)SC3)CC1,-8.3,46.3*,-2.9,5.3,3.3,4.9
O=S(=O)(c1ccc(N2CCOCC2)c(Cl)c1)N1CCOCC1,.,-0.4,0.1,-0.3,-3.9,.
COc1ccc(CC(=O)OCC(=O)Nc2ncc(Cl)cc2Cl)cc1OC,-17.5,-1.3,2.9,1.3,9.5,.
CC(C)Cn1nc(NC(=O)c2ccco2)c2cc3ccccc3nc21,-6.6,-4.8,0.4,-5.7,-2.0,.
COc1ccc(S(=O)(=O)c2ccc(OCC3CO3)cc2)cc1 (stereo not drawn),-4.0,-2.0,0.4,34.7,-3.3,.
CC(=O)Nc1ccc(-n2c(C)ccc2C)cc1,0.2,1.2,-2.4,3.9,-3.1,.
CCC1CCc2c(n(C)c3ccccc3c2=O)O1 (stereo not drawn),-7.0,-5.6,-1.1,5.5,3.5,.
O=C(Nc1cccc(S(=O)(=O)Nc2ccc(SC(F)F)cc2)c1)C1CCC1,.,-0.8,-3.6,.,-13.0,.
COc1ccc(Cl)cc1NC(=S)N1CCN(c2ccccn2)CC1,-0.7,0.1,1.0,7.9,-1.1,.
O=C(NNc1nc(-c2ccccc2)cs1)c1ccco1,-10.9,41.8*,-4.9,-0.3,10.2,-1.4
CCOC(=O)C1Nc2ccc(OC(F)(F)F)cc2C2C=CCC12 (stereo not drawn),.,13.3,-5.2,5.0,6.2,.
COC(=O)c1ccc2nc(-c3ccco3)c(Cc3cccc(Cl)c3)n2c1,.,25.1*,.,.,-0.1,7.8
COc1cc2[nH]c(Cl)c([N+](=O)[O-])c2cc1OC,-2.2,30.3*,-12.9,20.0,3.9,15.0
O=C(CNS(=O)(=O)c1ccccc1)N/N=C/c1ccncc1,.,1.4,0.6,.,-0.4,.
SMILES,RBBP9 inh,PRMT1 FP inh,PAD4 FP inh,GSTO1 counter,SIAE primary,PRMT1 inh conf
O=C(Nc1nc2cc3c(cc2s1)OCCO3)c1ccncc1,-9.9,-2.5,-8.2,-0.4,16.8,.
Cc1cc(F)ccc1-c1cc(C(=O)NCC2CCCCC2)[nH]n1,.,-2.4,.,.,-0.7,.
COc1cccc2c1C(=O)c1c(O)c3c(c(O)c1C2=O)C[C@@](O)(C(C)=O)C[C@@H]3O[C@H]1C[C@H](N)[C@H](O)[C@H](C)O1,27.3*,162.5*,.,.,44.8*,168.9*
Cn1c(N)c(C(=O)NCc2ccccc2)sc1=S,-0.5,25.6*,0.2,1.6,4.2,13.8
COc1c(O)cccc1[C@H](O)C1CCN(CCc2ccc(F)cc2)CC1,.,28.8*,-0.7,-3.5,2.8,1.7
CSc1ccc(/C=N/NC(=O)CNc2ccc3ccccc3c2)cc1,6.3,28.8*,-2.2,-4.8,14.7,11.3
O=C(Nc1nc2ccccc2s1)c1cc(-c2ccco2)nc2ccccc12,-15.9,9.1,-4.3,-8.8,-9.7,.
CCOC(=O)/C(=C/C=C1\Sc2ccccc2N1CC)C(C)=O,-4.1,.,-3.4,-2.1,.,.
N#Cc1c(Cl)nsc1NN,-4.0,39.6*,-1.8,7.8,11.1,6.7
COc1ccc(/C=N/n2cnnc2)cc1Cn1nc(C)c([N+](=O)[O-])c1C,-0.2,-0.4,-2.5,1.0,-0.3,.
Cc1cccc2sc(N(CCCN(C)C)C(=O)c3ccc4ncsc4c3)nc12,.,29.1*,8.2,8.5,0.5,10.7
OCc1ccccc1CNCc1ccccc1,-5.7,-0.1,0.4,4.4,1.5,.
Cc1cc(=O)oc2cc(NC(=O)C(C)N3C(=O)C4CCCCC4C3=O)ccc12 (stereo not drawn),.,9.4,0.6,.,-1.1,.
[O-][n+]1c(/C=C/c2ccccc2)ccc2ccccc21,.,0.9,.,.,-3.4,.
COCCCNC(=O)C(=O)NCC(c1ccco1)N1CCN(c2ccc(OC)cc2)CC1 (stereo not drawn),.,3.9,6.5,-9.3,5.2,.
Cc1ccc2c3c(cccc13)-c1ccccc1C2=O,-6.2,5.8,0.1,-3.9,-5.7,.
O=C1NC(=O)/C(=C\c2ccc(Br)o2)S1,.,42.5*,1.7,8.1,0.0,0.6
CCc1noc(C)c1C(=O)OC(C)C(=O)Nc1cc([N+](=O)[O-])ccc1OC (stereo not drawn),.,97.8*,2.6,-1.4,-1.7,-2.3
NCCS,-2.1,41.9*,-2.4,2.0,2.6,31.6*
Nc1cc(S(=O)(=O)O)cc2ccc(S(=O)(=O)O)cc12,.,35.1*,.,.,0.5,10.3
Nc1n[nH]c(N)c1N=Nc1ccc(F)cc1,-10.3,-8.9,-1.4,8.8,0.2,.
COc1ccc(-c2cc(C(=O)Nc3cccnc3Cl)no2)cc1,.,-5.4,4.0,2.0,-0.7,.
CN1CCC2(CC1)C1CN(C)CC=C1C(C#N)=C(N)C2(C#N)C#N (stereo not drawn),12.9,39.7*,8.2,20.4,1.9,21.8*!
Brc1ccc(C2=CSC3=NCCN23)cc1,-4.4,30.0*,0.4,8.2,-0.1,12.3
CCCC[n+]1c(C)sc2ccc(C)cc21,-6.4,42.2*,-5.7,4.9,-0.1,17.7
CC(C)(C)n1nnnc1C(c1ccncc1)N1CCN(c2ccc(O)cc2)CC1 (stereo not drawn),7.4,27.1*,-2.6,12.5,1.9,3.7
